How the values were obtained:
[1] = molecular target: T1, Adenosine receptor A3 (Homo sapiens, UniProt P0DMS8); experiment: (§1) Displacement of [3H]-MRE3008F20 from human adenosine A3 receptor expressed in CHO cell membranes after 120 mins by scintillation counting analysis
T1 sequence (P0DMS8 whole entry): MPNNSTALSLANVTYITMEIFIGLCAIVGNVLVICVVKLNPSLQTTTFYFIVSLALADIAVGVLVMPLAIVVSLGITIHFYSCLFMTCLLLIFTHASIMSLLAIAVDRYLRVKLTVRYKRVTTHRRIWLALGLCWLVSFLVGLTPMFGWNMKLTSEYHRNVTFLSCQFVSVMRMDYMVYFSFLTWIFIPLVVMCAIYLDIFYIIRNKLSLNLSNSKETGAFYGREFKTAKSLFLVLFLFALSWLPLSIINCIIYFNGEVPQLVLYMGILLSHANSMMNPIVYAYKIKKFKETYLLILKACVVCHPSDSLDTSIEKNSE
Summary of the method: (§2)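 Membranes from transfected CHO cells in 50 mM Tris HCl, 10 mM MgCl2, 1 mM EDTA, pH 7.4, at 50 µg protein/assay. [3H]MRE3008F20 1 nM with 6-8 ligand concentrations, 120 min at 4 °C. Non-specific binding defined with 1 µM MRE3008F20. GF/B filtration, then scintillation counting. Ki by Cheng-Prusoff, n=3-6, mean ± SEM.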

[2] = molecular target: T2, Adenosine receptor A1 (Homo sapiens, UniProt P30542); experiment: (§3) Displacement of [3H]-DPCPX from human adenosine A1 receptor expressed in CHO cell membranes after 120 mins by scintillation counting analysis
T2 sequence (P30542 whole entry): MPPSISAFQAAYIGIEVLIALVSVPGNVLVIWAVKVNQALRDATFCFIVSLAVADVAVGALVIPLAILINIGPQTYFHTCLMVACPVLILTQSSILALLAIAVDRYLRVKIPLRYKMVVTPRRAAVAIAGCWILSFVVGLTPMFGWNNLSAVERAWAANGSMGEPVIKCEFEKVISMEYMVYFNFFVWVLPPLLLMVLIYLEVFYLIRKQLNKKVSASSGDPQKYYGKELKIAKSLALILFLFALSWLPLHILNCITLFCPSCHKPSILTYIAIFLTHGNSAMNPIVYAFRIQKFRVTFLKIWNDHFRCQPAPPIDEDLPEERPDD
Summary of the method: (§4)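 Membranes from transfected CHO cells in 50 mM Tris HCl pH 7.4 at 50 µg protein/assay, pretreated with adenosine deaminase 2 IU/ml. [3H]DPCPX 1 nM against 6-8 antagonist concentrations, 120 min at 25 °C. Non-specific binding defined with 1 µM DPCPX. GF/B filtration, then scintillation counting. Ki by Cheng-Prusoff, n=3-6, mean ± SEM.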

[3] = molecular target: T3, Adenosine receptor A1 (Homo sapiens) (UniProt P30542); experiment: as §3; design: concentration or dose not given beside the values; summary of the method: as §4
T3 sequence (whole entry): T2 sequence (P30542 whole entry)

[4] = molecular target: T4, Adenosine receptor A3 (Homo sapiens) (UniProt P0DMS8); experiment: Antagonist activity at human adenosine A3 receptor expressed in CHO cells assessed as inhibition of Cl-IB-MECA-mediated suppression of forskolin-induced cyclic-AMP accumulation by scintillation counting analysis in presence of [3H]-cyclic AMP; assay type: cell-based
T4 sequence (whole entry): T1 sequence (P0DMS8 whole entry)
Summary of the method: (§5)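 Preincubated at 37 °C. A2B: antagonism of NECA (100 nM)-stimulated cAMP. A3: forskolin 1 µM plus Cl-IB-MECA (100 nM). Stopped with cold 6% TCA, then ether-extracted. cAMP measured by competition protein binding with [3H]cAMP. KB derived by modified Cheng-Prusoff (Leff and Dougall), mean ± SEM.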

[5] = molecular target: Adenosine receptor A2a (Homo sapiens, UniProt P29274); experiment: Displacement of [3H]-ZM241385 from human adenosine A2A receptor expressed in CHO cell membranes after 60 mins by scintillation counting analysis
Summary of the method: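 Membranes from transfected CHO cells in 50 mM Tris HCl, 10 mM MgCl2, pH 7.4, at 50 µg protein/assay. [3H]ZM241385 2 nM with 6-8 competitor concentrations, 60 min at 4 °C. Non-specific binding defined with 1 µM ZM241385. Filtered on GF/B, bound radioactivity counted. Ki via Cheng-Prusoff, n=3-6, mean ± SEM.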

[6] = molecular target: T5, Adenosine receptor A2b (Homo sapiens) (UniProt P29275); experiment: Antagonist activity at human adenosine A2B receptor expressed in CHO cells assessed as inhibition of NECA-stimulated cyclic AMP production by scintillation counting analysis in presence of [3H]-cyclic AMP; assay type: cell-based; design: inhibition: concentration or dose not given beside the values; settings: for inhibition: concentration not given here; summary of the method: as §5
T5 sequence (whole entry): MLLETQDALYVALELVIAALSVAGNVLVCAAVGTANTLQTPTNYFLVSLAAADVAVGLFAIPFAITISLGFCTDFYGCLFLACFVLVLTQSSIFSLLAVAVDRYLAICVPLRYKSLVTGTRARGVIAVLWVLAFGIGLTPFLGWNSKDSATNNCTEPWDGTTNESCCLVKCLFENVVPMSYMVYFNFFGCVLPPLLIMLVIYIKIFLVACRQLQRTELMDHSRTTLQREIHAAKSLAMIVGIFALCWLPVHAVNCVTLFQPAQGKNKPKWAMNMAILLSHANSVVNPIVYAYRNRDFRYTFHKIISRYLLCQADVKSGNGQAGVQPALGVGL

[7] = molecular target: T4, Adenosine receptor A3 (Homo sapiens); experiment: as §1; summary of the method: as §2

Adenosine receptor A2a, sequence (P29274 whole entry): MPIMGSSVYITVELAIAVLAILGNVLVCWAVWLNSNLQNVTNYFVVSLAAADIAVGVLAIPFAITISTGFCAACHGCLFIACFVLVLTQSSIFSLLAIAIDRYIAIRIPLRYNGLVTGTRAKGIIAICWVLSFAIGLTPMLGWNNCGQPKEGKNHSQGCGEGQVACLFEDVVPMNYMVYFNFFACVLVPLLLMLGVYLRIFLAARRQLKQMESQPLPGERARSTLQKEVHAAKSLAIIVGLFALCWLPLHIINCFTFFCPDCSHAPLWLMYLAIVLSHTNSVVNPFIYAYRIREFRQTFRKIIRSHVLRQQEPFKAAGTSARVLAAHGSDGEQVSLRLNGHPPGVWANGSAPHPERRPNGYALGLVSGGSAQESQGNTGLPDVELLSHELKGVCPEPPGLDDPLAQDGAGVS

| Ki [1] [nM] | Ki [2] [nM] | inhibition [3] [%] | Kb [4] [nM] | Ki [5] [nM] | inhibition [5] [%] | Kb [6] [nM] | inhibition [6] [%] | inhibition [7] [%] | inhibition ([4]; concentration not given here) [%] | SMILES |
| --- | --- | --- | --- | --- | --- | --- | --- | --- | --- | --- |
| 42 | > 1000 | 7 | 42 | > 1000 | 1 | > 1000 | 4 |  |  | COc1ccc(NC(=Nc2nc3nn(C)cc3c3nc(-c4ccco4)nn23)Nc2ccc(OC)cc2)cc1 |
| 33 | > 1000 | 4 | 36 | > 1000 | 1 | > 1000 | 3 |  |  | CC(C)NC(=Nc1nc2nn(C)cc2c2nc(-c3ccco3)nn12)NC(C)C |
| 29 | > 1000 | 25 | 32 | > 1000 | 3 | > 1000 | 4 |  |  | Cn1cc2c(nc(N=C(NC3CCCCC3)NC3CCCCC3)n3nc(-c4ccco4)nc23)n1 |
| 71 | > 1000 | 8 | 63 | > 1000 | 11 | > 1000 | 2 |  |  | Cn1cc2c(nc(N=C(Nc3ccc(Cl)cc3)Nc3ccc(Cl)cc3)n3nc(-c4ccco4)nc23)n1 |
| 122 | > 1000 | 1 | 129 | > 1000 | 16 | > 1000 | 1 |  |  | Cn1cc2c(nc(N=C(Nc3ccc(F)cc3)Nc3ccc(F)cc3)n3nc(-c4ccco4)nc23)n1 |
| 155 | > 1000 | 1 | 141 | > 1000 | 18 | > 1000 | 1 |  |  | COc1cccc(NC(=Nc2nc3nn(C)cc3c3nc(-c4ccco4)nn23)Nc2cccc(OC)c2)c1 |
| 30 | > 1000 | 1 | 33 | > 1000 | 1 | > 1000 | 1 |  |  | Cn1cc2c(nc(N=C(Nc3ccc(C#N)cc3)Nc3ccc(C#N)cc3)n3nc(-c4ccco4)nc23)n1 |
| 345 | > 1000 | 1 | 362 | > 1000 | 10 | > 1000 | 1 |  |  | Cn1cc2c(nc(N=C(Nc3ccc(Br)cc3)Nc3ccc(Br)cc3)n3nc(-c4ccco4)nc23)n1 |
| 79 | > 1000 | 10 | 67 | > 1000 | 2 | > 1000 | 1 |  |  | Cn1cc2c(nc(N=C(Nc3ccccc3)Nc3ccccc3)n3nc(-c4ccco4)nc23)n1 |
| 89 | > 1000 | 17 | 74 | > 1000 | 1 | > 1000 | 1 |  |  | Cn1cc2c(nc(N=C(Nc3cccc(Cl)c3)Nc3cccc(Cl)c3)n3nc(-c4ccco4)nc23)n1 |
| > 1000 | > 1000 | 22 | > 1000 | > 1000 | 3 | > 1000 | 1 | 19 | 3 | CCN/C(=N\c1nc2nn(C)cc2c2nc(-c3ccco3)nn12)NCCCN(C)C |
| 520 | > 1000 | 3 | 537 | > 1000 | 1 | > 1000 | 2 |  |  | Cn1cc2c(nc(N=C(Nc3cccc(C(F)(F)F)c3)Nc3cccc(C(F)(F)F)c3)n3nc(-c4ccco4)nc23)n1 |
| 63 | > 1000 | 6 | 57 | > 1000 | 1 | > 1000 | 3 |  |  | Cc1ccc(NC(=Nc2nc3nn(C)cc3c3nc(-c4ccco4)nn23)Nc2ccc(C)cc2)cc1 |
| 18 | > 1000 | 1 | 13 | > 1000 | 1 | > 1000 | 1 |  |  | Cn1cc2c(nc(N=C(Nc3ccc([N+](=O)[O-])cc3)Nc3ccc([N+](=O)[O-])cc3)n3nc(-c4ccco4)nc23)n1 |

From ChEMBL document CHEMBL3580606, “One-pot reaction to obtain N,N'-disubstituted guanidines of pyrazolo[4,3-e][1,2,4]triazolo[1,5-c]pyrimidine scaffold as human A3 adenosine receptor antagonists” (J Med Chem, 2015)
